Assay [1] addresses T1, Cannabinoid receptor 2 (Homo sapiens, UniProt P34972). In words: Displacement of [3H]CP-55940 from human recombinant CB2 receptor expressed in HEK cells. The format is cell-based, HEK293.
The species named for another assay is Homo sapiens. Kind of assay: Selectivity for human recombinant CB2 receptor over human recombinant CB1 receptor. In a few lines: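 Ki ratio from [3H]CP-55940 (0.5 nM) competition binding: human CB1 membranes from stably expressing […] cells versus human CB2 membranes from stably expressing HEK cells. Tris-HCl pH 7.4 buffer with EDTA, MgCl2, BSA; 90 min at 30 °C; filtration counting; nonspecific with 10 µM unlabeled ligand; ≥3 experiments in duplicate.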

The target in assay [2] is T1, Cannabinoid receptor 2. In words: Agonist activity at human recombinant CB2 receptor expressed in HEK cells assessed as calcium mobilization by FLIPR. The format is functional, cell-based, HEK293. In a few lines: (§1)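 HEK cells stably coexpressing human CB2 and chimeric Gαq/o5 protein, seeded 75,000/well one day before; no-wash calcium dye.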
A general note: Calcium assays in cells follow changes in intracellular calcium, usually with a dye or a luminescent sensor.

A further assay concerns the target Cannabinoid receptor 1 (Homo sapiens, UniProt P21554). Kind of assay: Displacement of [3H]CP-55940 from human recombinant CB1 receptor expressed in HEK cells. It counts as cell-based, HEK293.
Assay [3] has as its target T1, Cannabinoid receptor 2. Kind of assay: Agonist activity at human recombinant CB2 receptor expressed in HEK cells assessed as calcium mobilization by FLIPR relative to CP-55940. It counts as functional, cell-based. The following applies: HEK293. In a few lines: as §1

Here are results for 38 compounds from ChEMBL document CHEMBL1144013, “Indol-3-yl-tetramethylcyclopropyl ketones: effects of indole ring substitution on CB2 cannabinoid receptor activity” (J Med Chem, 2008).

For orientation: Ki means the dissociation constant of the complex between target and ligand, obtained from inhibition or displacement. Usually EC50 stands for the concentration giving half of the maximal effect.

Some results are limits rather than exact numbers.

Sequence of Cannabinoid receptor 1 (P21554 whole entry): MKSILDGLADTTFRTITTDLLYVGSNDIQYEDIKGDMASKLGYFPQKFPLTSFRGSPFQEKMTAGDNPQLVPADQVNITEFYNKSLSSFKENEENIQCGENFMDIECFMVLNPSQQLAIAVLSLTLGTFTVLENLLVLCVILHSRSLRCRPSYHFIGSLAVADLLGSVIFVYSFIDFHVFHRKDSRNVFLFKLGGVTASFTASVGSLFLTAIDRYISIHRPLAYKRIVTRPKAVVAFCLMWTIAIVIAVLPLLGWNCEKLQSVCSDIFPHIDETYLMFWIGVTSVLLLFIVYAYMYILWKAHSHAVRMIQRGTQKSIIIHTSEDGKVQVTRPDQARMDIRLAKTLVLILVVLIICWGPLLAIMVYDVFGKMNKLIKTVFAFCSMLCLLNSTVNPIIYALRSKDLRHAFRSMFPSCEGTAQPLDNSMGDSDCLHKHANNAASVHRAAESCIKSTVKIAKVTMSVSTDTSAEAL
T1 sequence (P34972 whole entry): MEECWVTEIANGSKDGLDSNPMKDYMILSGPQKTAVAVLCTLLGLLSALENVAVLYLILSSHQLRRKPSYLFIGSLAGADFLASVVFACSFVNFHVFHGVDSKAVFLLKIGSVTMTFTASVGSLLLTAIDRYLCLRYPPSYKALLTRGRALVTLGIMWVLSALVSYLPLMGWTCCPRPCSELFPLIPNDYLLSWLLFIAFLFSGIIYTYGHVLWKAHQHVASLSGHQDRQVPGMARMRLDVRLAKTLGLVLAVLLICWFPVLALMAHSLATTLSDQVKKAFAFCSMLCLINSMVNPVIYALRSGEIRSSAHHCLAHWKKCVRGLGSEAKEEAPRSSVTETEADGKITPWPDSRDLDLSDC

As to `CC1(C)C(C(=O)c2cn(CC3CCOCC3)c3ccc(OCc4ccccc4)cc23)C1(C)C`, the Ki amounted to 0.0013 µM on Cannabinoid receptor 2 [1] (read-out: Ki) and 0.238 µM on Cannabinoid receptor 1 (read-out: Ki). For the same compound, in the assay listed under Homo sapiens, the Ratio Ki stood at 183. The EC50 at Cannabinoid receptor 2 [2] was more than 10 µM.
Turning to `Cc1c(C(=O)C2C(C)(C)C2(C)C)c2ccccc2n1CCN1CCOCC1`, the inhibition constant Ki is 0.027 µM on Cannabinoid receptor 2 [1] (read-out: Ki) and more than 10 µM at Cannabinoid receptor 1 (read-out: Ki). The Ratio Ki in the assay filed under Homo sapiens was more than 370. Besides, on Cannabinoid receptor 2 [3], the Activity was determined as 60%. Also, on Cannabinoid receptor 2 [2], the EC50 turned out to be 0.227 µM.
Turning to `CC1(C)C(C(=O)c2cn(CC3CCOCC3)c3cc(CN)ccc23)C1(C)C`, the Ki at Cannabinoid receptor 2 [1] (read-out: Ki) is 0.062 µM; on Cannabinoid receptor 1 (read-out: Ki), more than 1 µM. In the assay listed under Homo sapiens, the Ratio Ki was more than 16. Besides, the EC50 on Cannabinoid receptor 2 [2] was more than 10 µM.
In the same order, the values of `CC1(C)C(C(=O)c2cn(CC3CCOCC3)c3cc(C(F)(F)F)ccc23)C1(C)C` are 0.0035 µM, 0.07 µM, 20 and more than 10 µM.
Take `CC1(C)C(C(=O)c2cn(CC3CCOCC3)c3ccc(-c4ccccc4)cc23)C1(C)C`: the inhibition constant (Ki) on Cannabinoid receptor 2 [1] (read-out: Ki) is 0.058 µM. Moreover, the EC50 on Cannabinoid receptor 2 [2] was more than 10 µM.
Turning to `CC1(C)C(C(=O)c2cn(CC3CCOCC3)c3c(O)cccc23)C1(C)C`, on Cannabinoid receptor 2 [1] (read-out: Ki), the Ki is 0.0032 µM. For the same compound, the EC50 on Cannabinoid receptor 2 [2] was more than 10 µM.
In the case of `CC1(C)C(C(=O)c2cn(CC3CCOCC3)c3cc4c(cc23)OCO4)C1(C)C`, the Ki at Cannabinoid receptor 2 [1] (read-out: Ki) stood at 0.001 µM. For the same compound, the Activity on Cannabinoid receptor 2 [3] came to 62%. The EC50 on Cannabinoid receptor 2 [2] amounted to 0.018 µM.
In the same order, the values of `CC1(C)C(C(=O)c2cn(CC3CCOCC3)c3cc(C#N)ccc23)C1(C)C` are 0.005 µM, 67% and 0.045 µM.
For `CC(=O)Nc1cccc2c1c(C(=O)C1C(C)(C)C1(C)C)cn2CCN1CCOCC1`, the Ki was more than 1 µM at Cannabinoid receptor 2 [1] (read-out: Ki), more than 2.2 µM on Cannabinoid receptor 1 (read-out: Ki) and more than 2.19 µM on Cannabinoid receptor 1 (read-out: Log Ki (converted)). For the same compound, on Cannabinoid receptor 2 [2], the 50% effective concentration (EC50) is more than 10 µM.
Consider `CN1CCCCC1Cn1cc(C(=O)c2cc([N+](=O)[O-])ccc2I)c2ccccc21` (centres undefined), for which the results for the Ki on Cannabinoid receptor 2 [1] (read-out: Ki) and on Cannabinoid receptor 1 (read-out: Ki) were 0.0115 µM and 1.27 µM, respectively. Besides, the Ratio Ki in the assay filed under Homo sapiens was 110. Also, the EC50 on Cannabinoid receptor 2 [2] was more than 10 µM.
In the case of `CC1(C)C(C(=O)c2cn(CCN3CCOCC3)c3cc(OCc4ccccc4)ccc23)C1(C)C`, the Ki at Cannabinoid receptor 2 [1] (read-out: Ki) turned out to be 0.0029 µM. In addition, on Cannabinoid receptor 2 [2], the EC50 was more than 10 µM.
Regarding `CC1(C)C(C(=O)c2cn(CC3CCOCC3)c3ccc(CN)cc23)C1(C)C`, the figures for the Ki on Cannabinoid receptor 2 [1] (read-out: Ki) and on Cannabinoid receptor 1 (read-out: Ki) were more than 1 µM and more than 10 µM, respectively. For the same compound, the concentration giving a half-maximal response (EC50) on Cannabinoid receptor 2 [2] is more than 10 µM.
Consider `COCc1ccc2c(c1)c(C(=O)C1C(C)(C)C1(C)C)cn2CC1CCOCC1`, for which, at Cannabinoid receptor 2 [1] (read-out: Ki), the Ki is 0.026 µM. The Activity on Cannabinoid receptor 2 [3] amounted to 50%. For the same compound, at Cannabinoid receptor 2 [2], the concentration giving a half-maximal response (EC50) was 0.041 µM.
`CC1(C)C(C(=O)c2cn(CCN3CCOCC3)c3ccc(O)cc23)C1(C)C`: the figures for the inhibition constant (Ki) at Cannabinoid receptor 2 [1] (read-out: Ki) and at Cannabinoid receptor 1 (read-out: Ki) were 0.092 µM and more than 10 µM, respectively. In the assay listed under Homo sapiens, the Ratio Ki was more than 109. On Cannabinoid receptor 2 [2], the EC50 is more than 10 µM.
With `CCCn1c(C)c(C(=O)c2cccc3ccccc23)c2ccccc21`, the Activity on Cannabinoid receptor 2 [3] turned out to be 75%.
As to `CC1(C)C(C(=O)c2cn(CCN3CCOCC3)c3cccc([N+](=O)[O-])c23)C1(C)C`, the Ki is 0.297 µM on Cannabinoid receptor 2 [1] (read-out: Ki) and more than 10 µM at Cannabinoid receptor 1 (read-out: Ki). Also, the Ratio Ki in the assay listed under Homo sapiens is more than 34. Also, on Cannabinoid receptor 2 [2], the EC50 was more than 10 µM.
For the compound `COc1cc2c(cc1OCc1ccccc1)c(C(=O)C1C(C)(C)C1(C)C)cn2CC1CCOCC1`, the Ki on Cannabinoid receptor 2 [1] (read-out: Ki) stood at 0.0018 µM. Also, the 50% effective concentration (EC50) at Cannabinoid receptor 2 [2] was more than 10 µM.
Take `COc1cc2c(cc1O)c(C(=O)C1C(C)(C)C1(C)C)cn2CC1CCOCC1`: on Cannabinoid receptor 2 [1] (read-out: Ki), the Ki came to 0.0007 µM. Also, the EC50 at Cannabinoid receptor 2 [2] was more than 10 µM.
`CC1(C)C(C(=O)c2cn(CC3CCOCC3)c3ccccc23)C1(C)C`: on Cannabinoid receptor 2 [1] (read-out: Ki), the Ki was determined as 0.00021 µM. On Cannabinoid receptor 2 [3], the Activity was 133%. Besides, at Cannabinoid receptor 2 [2], the EC50 amounted to 0.007 µM.
Consider `COc1ccc2c(C(=O)C3C(C)(C)C3(C)C)cn(CCN3CCOCC3)c2c1`, for which the Ki on Cannabinoid receptor 2 [1] (read-out: Log Ki (converted)) is 0.00158 µM. Also, the EC50 on Cannabinoid receptor 2 [2] was more than 10 µM.
As for `CC1(C)C(C(=O)c2cn(CCN3CCOCC3)c3ccc(OCc4ccccc4)cc23)C1(C)C`, the Ki was more than 1 µM at Cannabinoid receptor 2 [1] (hek293, read-out: Ki); more than 1 µM on Cannabinoid receptor 2 [1] (read-out: Log Ki (converted)); more than 10 µM on Cannabinoid receptor 1 (read-out: Ki). Also, the EC50 at Cannabinoid receptor 2 [2] is more than 10 µM.
Consider `CC1(C)C(C(=O)c2cn(CC3CCOCC3)c3cc(O)c(O)cc23)C1(C)C`, for which the Ki on Cannabinoid receptor 2 [1] (read-out: Ki) was determined as 0.021 µM. On Cannabinoid receptor 2 [3], the Activity turned out to be 106%. On Cannabinoid receptor 2 [2], the EC50 worked out at 0.021 µM.
With `CC1(C)C(C(=O)c2cn(CC3CCOCC3)c3ccc(O)cc23)C1(C)C`, on Cannabinoid receptor 2 [1] (read-out: Ki), the Ki worked out at 0.0019 µM. Moreover, the Activity on Cannabinoid receptor 2 [3] was determined as 78%. The EC50 at Cannabinoid receptor 2 [2] was determined as 0.007 µM.
Regarding `CC1(C)C(C(=O)c2cn(CCN3CCOCC3)c3cccc(NS(C)(=O)=O)c23)C1(C)C`, the Ki at Cannabinoid receptor 2 [1] (read-out: Ki) was more than 1 µM. Also, the EC50 at Cannabinoid receptor 2 [2] is more than 10 µM.
In the same order, the values of `CC1(C)C(C(=O)c2cn(CC3CCOCC3)c3cc(Br)ccc23)C1(C)C` are 0.00065 µM and more than 10 µM.
In the case of `Cc1ccc2c(C(=O)C3C(C)(C)C3(C)C)cn(CC3CCOCC3)c2c1`, the Ki on Cannabinoid receptor 2 [1] (read-out: Ki) came out at 0.00015 µM. At Cannabinoid receptor 2 [2], the EC50 was more than 10 µM.
Regarding `COC(=O)c1ccc2c(C(=O)C3C(C)(C)C3(C)C)cn(CC3CCOCC3)c2c1`, the Ki on Cannabinoid receptor 2 [1] (read-out: Ki) stood at 0.0014 µM. Further, the EC50 on Cannabinoid receptor 2 [2] is more than 10 µM.
For the compound `COc1ccc2c(c1)c(C(=O)C1C(C)(C)C1(C)C)cn2CCN1CCOCC1`, the Ki at Cannabinoid receptor 2 [1] (read-out: Ki) was 0.237 µM; at Cannabinoid receptor 1 (read-out: Ki), more than 3.5 µM; at Cannabinoid receptor 1 (read-out: Log Ki (converted)) it was more than 3.47 µM. For the same compound, in the assay listed under Homo sapiens, the Ratio Ki is more than 15. Besides, the EC50 at Cannabinoid receptor 2 [2] is more than 10 µM.
`COc1cccc2c(C(=O)C3C(C)(C)C3(C)C)cn(CC3CCOCC3)c12`: at Cannabinoid receptor 2 [1] (read-out: Ki), the Ki came to 0.00012 µM. In addition, the EC50 on Cannabinoid receptor 2 [2] is more than 10 µM.
Take `CC1(C)C(C(=O)c2cn(CC3CCOCC3)c3c(OCc4ccccc4)cccc23)C1(C)C`: the Ki on Cannabinoid receptor 2 [1] (read-out: Ki) stood at 0.0031 µM; on Cannabinoid receptor 1 (read-out: Ki), 1.1 µM. Further, the Ratio Ki in the assay listed under Homo sapiens was found to be 353. In addition, the EC50 at Cannabinoid receptor 2 [2] is more than 10 µM.
On to `COc1ccc2c(C(=O)C3C(C)(C)C3(C)C)cn(CC3CCOCC3)c2c1`, for which the Ki at Cannabinoid receptor 2 [1] (read-out: Ki) is 0.00051 µM; on Cannabinoid receptor 1 (read-out: Ki) it was 0.04 µM. The Ratio Ki in the assay listed under Homo sapiens came to 78. Besides, at Cannabinoid receptor 2 [2], the EC50 was more than 10 µM.
For `COC(=O)c1ccc2c(c1)c(C(=O)C1C(C)(C)C1(C)C)cn2CC1CCOCC1` the same measures were 0.238 µM, more than 10 µM, more than 42 and more than 10 µM.
Turning to `CC1(C)C(C(=O)c2cn(CC3CCOCC3)c3ccc(C#N)cc23)C1(C)C`, at Cannabinoid receptor 2 [1] (read-out: Ki), the inhibition constant (Ki) turned out to be 0.03 µM. In addition, at Cannabinoid receptor 2 [3], the Activity is 65%. In addition, at Cannabinoid receptor 2 [2], the EC50 is 0.226 µM.
As for `CC1(C)C(C(=O)c2cn(CC3CCOCC3)c3ccc(OCCCCO)cc23)C1(C)C`, the Ki is 0.26 µM on Cannabinoid receptor 2 [1] (read-out: Ki) and more than 10 µM on Cannabinoid receptor 1 (read-out: Ki). Moreover, in the assay listed under Homo sapiens, the Ratio Ki was more than 38. For the same compound, at Cannabinoid receptor 2 [2], the EC50 was more than 10 µM.
For `CC1(C)C(C(=O)c2cn(CC3CCOCC3)c3cc(S(C)(=O)=O)ccc23)C1(C)C`, the Ki at Cannabinoid receptor 2 [1] (read-out: Ki) came out at 0.003 µM; on Cannabinoid receptor 1 (read-out: Ki), 1.27 µM. Moreover, the Ratio Ki in the assay filed under Homo sapiens was 423. In addition, the EC50 on Cannabinoid receptor 2 [2] was more than 10 µM.
As to `CC1(C)C(C(=O)c2cn(CC3CCOCC3)c3cc(Cl)ccc23)C1(C)C`, at Cannabinoid receptor 2 [1] (read-out: Ki), the inhibition constant (Ki) was 0.0025 µM. In addition, the Activity at Cannabinoid receptor 2 [3] was 60%. In addition, on Cannabinoid receptor 2 [2], the EC50 was 0.01 µM.
In the same order, the values of `CC1(C)C(C(=O)c2cn(CC3CCOCC3)c3cc(OCc4ccccc4)ccc23)C1(C)C` are 0.00088 µM, 45% and 0.135 µM.
On to `CC1(C)C(C(=O)c2cn(CC3CCOCC3)c3ccc(OCCCCBr)cc23)C1(C)C`, for which the Ki at Cannabinoid receptor 2 [1] (read-out: Ki) was 0.072 µM; at Cannabinoid receptor 1 (read-out: Ki) it was more than 10 µM. In addition, the Ratio Ki in the assay filed under Homo sapiens is more than 139. Further, the EC50 on Cannabinoid receptor 2 [2] is more than 10 µM.
